# Assays:
# [1] = target: Beta-3 adrenergic receptor (Homo sapiens, UniProt P13945); assay: Binding affinity to beta3 adrenergic receptor
# [2] = Binding affinity to GABA-A receptor muscimol site
# [3] = target: Alpha-1B adrenergic receptor (Homo sapiens, UniProt P35368); assay: Binding affinity to Alpha-1B adrenergic receptor
# [4] = target: Sodium-dependent dopamine transporter (Homo sapiens, UniProt Q01959); assay: Binding affinity to DAT
# [5] = target: Alpha-1D adrenergic receptor (Homo sapiens, UniProt P25100); assay: Binding affinity to Alpha-1D adrenergic receptor
# D(4) dopamine receptor = D(4) dopamine receptor (Homo sapiens, UniProt P21917); assay: Binding affinity to dopamine receptor D4
# [6] = target: Muscarinic acetylcholine receptor M4 (Homo sapiens, UniProt P08173); assay: Binding affinity to muscarinic acetylcholine receptor M4
# Histamine H2 receptor = Histamine H2 receptor (Homo sapiens, UniProt P25021); assay: Binding affinity to Histamine receptor H2
# [7] = Binding affinity to opioid receptor Sigma2
# [8] = target: 5-hydroxytryptamine receptor 2B (Homo sapiens, UniProt P41595); assay: Binding affinity to 5HT2B receptor
# [9] = target: T1, 5-hydroxytryptamine receptor 4 (Homo sapiens, UniProt Q13639); assay: Displacement of [3H]GR113808 from human 5HT4 receptor expressed in HEK293 cells by liquid scintillation counting; type: cell-based
# Procedure, shortened: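 Membranes from HEK293 line stably expressing human 5-HT4(b) at high level (5000 fmol/mg). Incubated with 0.3 nM [3H]GR113808 and 21 competitor concentrations in Tris-HCl pH 7.5, EDTA, EGTA, 2 mM MgCl2, ascorbate, 0.1% BSA, 100 µM GTP, room temperature 1 h. Filtered onto PEI-soaked filters, washed, scintillation counted. Ki derived from IC50 via Ki = IC50/(1+L/Kd).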
# [10] = target: 5-hydroxytryptamine receptor 1E (Homo sapiens, UniProt P28566); assay: Binding affinity to 5HT1E receptor
# [11] = target: Kappa-type opioid receptor (Homo sapiens, UniProt P41145); assay: Binding affinity to opioid receptor KOR
# [12] = target: Alpha-2A adrenergic receptor (Homo sapiens, UniProt P08913); assay: Binding affinity to alpha2A adrenergic receptor
# Histamine H4 receptor = Histamine H4 receptor (Homo sapiens, UniProt Q9H3N8); assay: Binding affinity to Histamine receptor H4
# [13] = target: T1, 5-hydroxytryptamine receptor 4; assay: Antagonistic activity at human 5HT4 receptor expressed in HEK293 cells assessed as inhibition of 5-HT stimulated ADCY activity after 20 mins; type: functional, cell-based
# Procedure, shortened: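 Membranes from HEK293 cells stably expressing human 5-HT4(b) at low level (400 fmol/mg). Adenylyl cyclase activity was stimulated by 1 µM 5-HT with 21 antagonist concentrations, 0.1 mM [α-32P]ATP, 4 mM MgCl2, 1 mM IBMX, GTP and ATP-regenerating system, 32 °C, 20 min. [32P]cAMP was isolated on Dowex/alumina columns. IC50 was fitted by non-linear regression and Kb calculated using 5-HT EC50.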
# [14] = target: Muscarinic acetylcholine receptor M2 (Homo sapiens, UniProt P08172); assay: Binding affinity to muscarinic acetylcholine receptor M2
# D(1B) dopamine receptor = D(1B) dopamine receptor (Homo sapiens, UniProt P21918); assay: Binding affinity to dopamine receptor D5
# Mu-type opioid receptor = Mu-type opioid receptor (Homo sapiens, UniProt P35372); assay: Binding affinity to opioid receptor MOR
# [15] = target: 5-hydroxytryptamine receptor 7 (Homo sapiens, UniProt P34969); assay: Binding affinity to 5HT7 receptor
# [16] = target: Muscarinic acetylcholine receptor M3 (Homo sapiens, UniProt P20309); assay: Binding affinity to muscarinic acetylcholine receptor M3
# [17] = Binding affinity to GABA receptor BDZ-site
# [18] = target: Alpha-2B adrenergic receptor (Homo sapiens, UniProt P18089); assay: Binding affinity to alpha2B adrenergic receptor
# [19] = target: Alpha-2C adrenergic receptor (Homo sapiens, UniProt P18825); assay: Binding affinity to Alpha-2C adrenergic receptor
# [20] = target: Beta-2 adrenergic receptor (Homo sapiens, UniProt P07550); assay: Binding affinity to beta2 adrenergic receptor
# Histamine H1 receptor = Histamine H1 receptor (Homo sapiens, UniProt P35367); assay: Binding affinity to Histamine receptor H1
# [21] = target: Beta-1 adrenergic receptor (Homo sapiens, UniProt P08588); assay: Binding affinity to beta1 adrenergic receptor
# [22] = target: Sodium-dependent serotonin transporter (Homo sapiens, UniProt P31645); assay: Binding affinity to SERT
# D(2) dopamine receptor = D(2) dopamine receptor (Homo sapiens, UniProt P14416); assay: Binding affinity to dopamine receptor D2
# [23] = target: 5-hydroxytryptamine receptor 1D (Homo sapiens, UniProt P28221); assay: Binding affinity to 5HT1D receptor
# [24] = target: 5-hydroxytryptamine receptor 6 (Homo sapiens, UniProt P50406); assay: Binding affinity to 5HT6 receptor
# [25] = target: Delta-type opioid receptor (Homo sapiens, UniProt P41143); assay: Binding affinity to opioid receptor DOR
# [26] = target: 5-hydroxytryptamine receptor 5A (Homo sapiens, UniProt P47898); assay: Binding affinity to 5HT5A receptor
# [27] = target: 5-hydroxytryptamine receptor 2C (Homo sapiens, UniProt P28335); assay: Binding affinity to 5HT2C receptor
# [28] = Lipophilicity, log D of the compound in octanol buffer at pH 7.4; type: physicochemical
# Procedure, shortened: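 Distribution between octanol and aqueous buffer at pH 7.4. Both phases were diluted and ligand concentration in each measured by HPLC. Not determined where micelles formed.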
# D(3) dopamine receptor = D(3) dopamine receptor (Homo sapiens, UniProt P35462); assay: Binding affinity to dopamine receptor D3
# [29] = target: 5-hydroxytryptamine receptor 2A (Homo sapiens, UniProt P28223); assay: Binding affinity to 5HT2A receptor
# Histamine H3 receptor = Histamine H3 receptor (Homo sapiens, UniProt Q9Y5N1); assay: Binding affinity to Histamine receptor H3
# [30] = target: 5-hydroxytryptamine receptor 1A (Homo sapiens, UniProt P08908); assay: Binding affinity to 5HT1A receptor
# [31] = target: Muscarinic acetylcholine receptor M5 (Homo sapiens, UniProt P08912); assay: Binding affinity to muscarinic acetylcholine receptor M5
# [32] = target: 5-hydroxytryptamine receptor 3A (Homo sapiens, UniProt P46098); assay: Binding affinity to 5HT3 receptor
# [33] = target: Muscarinic acetylcholine receptor M1 (Homo sapiens, UniProt P11229); assay: Binding affinity to muscarinic acetylcholine receptor M1
# [34] = target: Alpha-1A adrenergic receptor (Homo sapiens, UniProt P35348); assay: Binding affinity to alpha1A adrenergic receptor
# D(1A) dopamine receptor = D(1A) dopamine receptor (Homo sapiens, UniProt P21728); assay: Binding affinity to dopamine receptor D1
# [35] = target: 5-hydroxytryptamine receptor 1B (Homo sapiens, UniProt P28222); assay: Binding affinity to 5HT1B receptor
# [36] = target: T1, 5-hydroxytryptamine receptor 4; assay: Antagonistic activity at human 5HT4 receptor expressed in HEK293 cells; type: functional, cell-based
# [37] = target: Sigma non-opioid intracellular receptor 1 (Homo sapiens, UniProt Q99720); assay: Binding affinity to opioid receptor Sigma1
# [38] = Half life in bovine plasma by HPLC; type: ADME, Bos taurus; settings: cattle
# Procedure, shortened: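 Ester incubated at 40 µM initial concentration in bovine plasma at 37 °C for up to 10 h. Aliquots were removed at intervals and H3PO4 added to release protein-bound drug. Parent ester and free-acid degradation product were quantified by HPLC, and half-life was calculated.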
# T1 sequence (Q13639 whole entry): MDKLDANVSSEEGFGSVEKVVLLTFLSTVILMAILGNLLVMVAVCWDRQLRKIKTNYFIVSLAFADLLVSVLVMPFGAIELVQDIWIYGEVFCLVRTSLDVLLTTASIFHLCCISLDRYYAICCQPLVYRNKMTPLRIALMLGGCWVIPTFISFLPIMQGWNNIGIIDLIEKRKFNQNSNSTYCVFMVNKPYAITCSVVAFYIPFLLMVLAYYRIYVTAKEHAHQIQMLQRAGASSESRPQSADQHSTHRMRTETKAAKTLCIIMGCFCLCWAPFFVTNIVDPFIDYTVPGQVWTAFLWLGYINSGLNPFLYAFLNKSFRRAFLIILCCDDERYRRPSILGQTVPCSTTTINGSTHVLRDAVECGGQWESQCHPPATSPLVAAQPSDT
# Sequence of Histamine H3 receptor (Q9Y5N1 whole entry): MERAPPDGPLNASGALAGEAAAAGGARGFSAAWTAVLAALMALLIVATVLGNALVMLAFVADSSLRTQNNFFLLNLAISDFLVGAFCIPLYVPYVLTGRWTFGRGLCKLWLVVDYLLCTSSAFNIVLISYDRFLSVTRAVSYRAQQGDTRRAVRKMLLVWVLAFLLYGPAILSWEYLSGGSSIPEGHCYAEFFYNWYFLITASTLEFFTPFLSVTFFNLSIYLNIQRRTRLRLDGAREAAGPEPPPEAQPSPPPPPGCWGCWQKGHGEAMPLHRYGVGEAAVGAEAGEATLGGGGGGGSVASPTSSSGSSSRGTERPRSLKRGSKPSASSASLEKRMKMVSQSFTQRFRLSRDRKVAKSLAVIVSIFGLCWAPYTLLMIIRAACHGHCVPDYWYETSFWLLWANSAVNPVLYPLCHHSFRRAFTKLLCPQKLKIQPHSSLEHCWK
# Sequence of 5-hydroxytryptamine receptor 2B (P41595 whole entry): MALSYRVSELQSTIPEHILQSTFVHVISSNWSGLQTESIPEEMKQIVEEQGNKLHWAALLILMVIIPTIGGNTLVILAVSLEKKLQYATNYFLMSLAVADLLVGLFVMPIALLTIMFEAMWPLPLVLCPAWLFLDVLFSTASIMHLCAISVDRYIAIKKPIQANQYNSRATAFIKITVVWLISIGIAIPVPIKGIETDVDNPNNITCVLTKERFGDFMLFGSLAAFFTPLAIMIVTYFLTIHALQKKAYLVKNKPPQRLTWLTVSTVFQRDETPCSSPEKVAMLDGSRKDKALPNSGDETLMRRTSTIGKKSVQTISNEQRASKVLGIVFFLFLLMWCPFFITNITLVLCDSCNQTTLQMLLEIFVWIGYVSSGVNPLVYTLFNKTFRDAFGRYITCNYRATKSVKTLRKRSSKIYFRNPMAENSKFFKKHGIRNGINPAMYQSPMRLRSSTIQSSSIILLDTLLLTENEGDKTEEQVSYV
# Sequence of Alpha-2C adrenergic receptor (P18825 whole entry): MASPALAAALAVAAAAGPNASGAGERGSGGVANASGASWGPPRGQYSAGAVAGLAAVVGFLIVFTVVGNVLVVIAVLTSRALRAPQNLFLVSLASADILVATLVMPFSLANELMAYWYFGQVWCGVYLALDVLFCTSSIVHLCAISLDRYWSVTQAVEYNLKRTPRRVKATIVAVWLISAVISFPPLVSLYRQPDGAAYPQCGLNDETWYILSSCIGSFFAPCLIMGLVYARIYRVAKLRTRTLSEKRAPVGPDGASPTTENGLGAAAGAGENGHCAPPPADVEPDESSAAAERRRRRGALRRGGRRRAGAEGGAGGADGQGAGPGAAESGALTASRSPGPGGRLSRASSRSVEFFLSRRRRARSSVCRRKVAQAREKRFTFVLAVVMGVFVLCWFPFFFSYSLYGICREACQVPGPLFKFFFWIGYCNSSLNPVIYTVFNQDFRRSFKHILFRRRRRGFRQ
# Sequence of Mu-type opioid receptor (P35372 whole entry): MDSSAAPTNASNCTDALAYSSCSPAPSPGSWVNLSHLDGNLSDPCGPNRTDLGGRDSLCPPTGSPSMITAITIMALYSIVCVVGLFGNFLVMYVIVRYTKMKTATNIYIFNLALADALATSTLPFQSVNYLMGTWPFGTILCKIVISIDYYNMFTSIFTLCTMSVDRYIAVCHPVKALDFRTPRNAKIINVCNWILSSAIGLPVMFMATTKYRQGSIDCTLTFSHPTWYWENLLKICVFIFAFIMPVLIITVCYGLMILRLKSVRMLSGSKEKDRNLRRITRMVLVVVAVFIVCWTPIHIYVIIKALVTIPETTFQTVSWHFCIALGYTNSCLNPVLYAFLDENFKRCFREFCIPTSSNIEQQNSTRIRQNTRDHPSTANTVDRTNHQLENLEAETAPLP
# Sequence of Sodium-dependent dopamine transporter (Q01959 whole entry): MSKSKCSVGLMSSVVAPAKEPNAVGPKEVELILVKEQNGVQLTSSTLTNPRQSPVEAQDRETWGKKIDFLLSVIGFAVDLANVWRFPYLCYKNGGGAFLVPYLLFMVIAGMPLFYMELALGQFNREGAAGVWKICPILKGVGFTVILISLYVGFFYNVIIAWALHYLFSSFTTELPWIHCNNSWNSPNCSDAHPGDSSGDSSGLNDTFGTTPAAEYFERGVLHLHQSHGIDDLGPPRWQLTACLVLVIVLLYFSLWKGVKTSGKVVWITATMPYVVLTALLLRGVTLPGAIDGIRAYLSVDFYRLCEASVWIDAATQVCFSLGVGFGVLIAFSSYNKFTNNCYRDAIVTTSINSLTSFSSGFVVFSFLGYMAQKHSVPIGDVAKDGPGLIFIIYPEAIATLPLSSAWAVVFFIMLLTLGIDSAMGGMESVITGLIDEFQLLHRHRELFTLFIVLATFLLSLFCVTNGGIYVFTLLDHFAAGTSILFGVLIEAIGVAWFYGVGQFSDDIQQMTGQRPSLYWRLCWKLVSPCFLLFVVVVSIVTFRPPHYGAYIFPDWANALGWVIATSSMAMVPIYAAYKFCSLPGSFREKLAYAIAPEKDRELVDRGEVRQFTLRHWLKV
# Sequence of Sodium-dependent serotonin transporter (P31645 whole entry): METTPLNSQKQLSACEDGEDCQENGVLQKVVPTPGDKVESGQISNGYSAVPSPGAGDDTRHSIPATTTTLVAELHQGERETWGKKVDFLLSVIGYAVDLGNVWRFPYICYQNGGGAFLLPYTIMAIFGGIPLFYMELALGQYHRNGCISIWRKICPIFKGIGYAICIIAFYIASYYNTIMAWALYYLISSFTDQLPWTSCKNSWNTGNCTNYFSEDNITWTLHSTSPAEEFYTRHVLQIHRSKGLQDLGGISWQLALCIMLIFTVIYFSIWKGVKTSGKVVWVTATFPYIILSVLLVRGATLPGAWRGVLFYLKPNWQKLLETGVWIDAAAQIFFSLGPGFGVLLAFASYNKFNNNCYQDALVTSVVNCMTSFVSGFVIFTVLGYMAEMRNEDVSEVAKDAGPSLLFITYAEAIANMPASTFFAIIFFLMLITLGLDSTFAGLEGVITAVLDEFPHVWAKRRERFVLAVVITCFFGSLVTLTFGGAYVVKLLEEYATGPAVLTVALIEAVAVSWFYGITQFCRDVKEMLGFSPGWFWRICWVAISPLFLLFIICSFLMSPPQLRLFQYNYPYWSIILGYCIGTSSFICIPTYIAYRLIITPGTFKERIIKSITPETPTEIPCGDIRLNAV
# Sequence of D(2) dopamine receptor (P14416 whole entry): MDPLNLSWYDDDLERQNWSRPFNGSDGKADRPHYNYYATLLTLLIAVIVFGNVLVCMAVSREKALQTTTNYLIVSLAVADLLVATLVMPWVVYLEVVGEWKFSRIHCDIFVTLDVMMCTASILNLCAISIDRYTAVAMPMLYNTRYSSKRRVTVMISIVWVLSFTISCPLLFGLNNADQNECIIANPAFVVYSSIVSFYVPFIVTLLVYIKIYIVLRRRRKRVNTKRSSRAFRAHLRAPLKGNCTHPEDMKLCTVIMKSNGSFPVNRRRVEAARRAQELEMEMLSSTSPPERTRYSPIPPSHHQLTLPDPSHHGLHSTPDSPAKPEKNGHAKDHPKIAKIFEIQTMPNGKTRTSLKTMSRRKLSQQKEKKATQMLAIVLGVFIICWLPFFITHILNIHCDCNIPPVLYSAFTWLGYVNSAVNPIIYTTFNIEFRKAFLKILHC
# Sequence of Alpha-1B adrenergic receptor (P35368 whole entry): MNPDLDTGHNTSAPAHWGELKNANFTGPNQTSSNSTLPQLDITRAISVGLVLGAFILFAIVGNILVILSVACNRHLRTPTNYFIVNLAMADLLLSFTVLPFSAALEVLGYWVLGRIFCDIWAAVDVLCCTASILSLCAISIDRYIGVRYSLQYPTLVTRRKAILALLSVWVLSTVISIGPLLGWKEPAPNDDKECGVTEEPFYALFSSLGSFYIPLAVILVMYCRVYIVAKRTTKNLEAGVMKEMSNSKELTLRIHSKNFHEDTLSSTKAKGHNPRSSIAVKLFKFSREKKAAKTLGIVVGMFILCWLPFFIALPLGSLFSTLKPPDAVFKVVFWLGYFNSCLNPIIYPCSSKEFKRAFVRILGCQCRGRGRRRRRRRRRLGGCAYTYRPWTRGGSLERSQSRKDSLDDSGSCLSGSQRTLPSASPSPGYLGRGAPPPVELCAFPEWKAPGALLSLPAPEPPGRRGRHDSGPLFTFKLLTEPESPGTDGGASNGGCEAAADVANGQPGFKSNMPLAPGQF
# Sequence of D(4) dopamine receptor (P21917 whole entry): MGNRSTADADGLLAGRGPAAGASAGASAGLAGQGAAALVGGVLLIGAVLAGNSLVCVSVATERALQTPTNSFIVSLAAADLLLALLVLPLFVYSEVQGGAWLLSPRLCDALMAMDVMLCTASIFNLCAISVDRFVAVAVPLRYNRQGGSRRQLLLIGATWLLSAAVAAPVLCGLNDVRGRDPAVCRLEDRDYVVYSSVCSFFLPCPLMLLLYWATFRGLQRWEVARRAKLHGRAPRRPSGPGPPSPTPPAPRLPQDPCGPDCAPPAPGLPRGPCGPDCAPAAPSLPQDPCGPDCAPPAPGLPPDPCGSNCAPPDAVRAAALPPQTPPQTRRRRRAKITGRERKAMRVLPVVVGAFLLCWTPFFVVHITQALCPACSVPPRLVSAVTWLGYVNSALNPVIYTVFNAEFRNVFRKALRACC
compound,measurement,setting,value
O=C(O)CCCCCN1CCC(CNC(=O)c2c3n(c4ccccc24)CCCO3)CC1,Ki,[1],> 10 µM
same,pKi,[2],< 5
same,Ki,[3],> 10 µM
same,Ki,[4],> 10 µM
same,Ki,[5],> 10 µM
same,Ki,D(4) dopamine receptor,> 10 µM
same,Ki,[6],> 10 µM
same,Ki,Histamine H2 receptor,> 10 µM
same,pKi,[7],< 5
same,Ki,[8],> 10 µM
same,Ki,[9],1.55 nM
same,Ki,[10],> 10 µM
same,Ki,[11],> 10 µM
same,Ki,[12],> 10 µM
same,Ki,Histamine H4 receptor,> 10 µM
same,pKb,[13],7.94
same,Ki,[14],> 10 µM
same,Ki,D(1B) dopamine receptor,> 10 µM
same,Ki,Mu-type opioid receptor,> 10 µM
same,Ki,[15],> 10 µM
same,Ki,[16],> 10 µM
same,pKi,[17],< 5
same,Ki,[18],> 10 µM
same,Ki,[19],> 10 µM
same,Ki,[20],> 10 µM
same,Ki,Histamine H1 receptor,> 10 µM
same,Ki,[21],> 10 µM
same,Ki,[22],> 10 µM
same,Ki,D(2) dopamine receptor,> 10 µM
same,Ki,[23],> 10 µM
same,Ki,[24],> 10 µM
same,Ki,[25],> 10 µM
same,Ki,[26],> 10 µM
same,Ki,[27],> 10 µM
same,logD,[28],-1.3
same,Ki,D(3) dopamine receptor,> 10 µM
same,Ki,[29],> 10 µM
same,Ki,Histamine H3 receptor,> 10 µM
same,Ki,[30],> 10 µM
same,Ki,[31],> 10 µM
same,Ki,[32],> 10 µM
same,Ki,[33],> 10 µM
same,Ki,[34],> 10 µM
same,Ki,D(1A) dopamine receptor,> 10 µM
same,Ki,[35],> 10 µM
O=C(O)CCCCCCCCCCCN1CCC(CNC(=O)c2c3n(c4ccccc24)CCCO3)CC1,Ki,[9],2.45 nM
same,pKb,[13],8.97
COC(=O)CCCCCCCCCN1CCC(CNC(=O)c2c3n(c4ccccc24)CCCO3)CC1,Ki,[9],0.195 nM
same,pKb,[13],9.33
O=C(O)CCCN1CCC(CNC(=O)c2c3n(c4ccccc24)CCCO3)CC1,Ki,[9],2 nM
same,pKb,[13],7.96
same,logD,[28],-1.2
O=C(O)CCCCN1CCC(CNC(=O)c2c3n(c4ccccc24)CCCO3)CC1,Ki,[9],2.04 nM
same,pKb,[13],8.1
same,logD,[28],-1.3
O=C(O)CCCN1CCC(CNC(=O)c2c[nH]c3ccccc23)CC1,pKb,[13],4.62
same,Ki,[36],3630 nM
COC(=O)CCCCCN1CCC(CNC(=O)c2c3n(c4ccccc24)CCCO3)CC1,Ki,[1],> 10 µM
same,pKi,[2],< 5
same,Ki,[3],> 10 µM
same,Ki,[4],> 10 µM
same,Ki,[5],> 10 µM
same,Ki,D(4) dopamine receptor,> 10 µM
same,Ki,[6],> 10 µM
same,Ki,Histamine H2 receptor,3.16 µM
same,pKi,[7],< 5
same,Ki,[8],0.316 µM
same,Ki,[9],0.107 nM
same,Ki,[10],> 10 µM
same,Ki,[11],> 10 µM
same,Ki,[12],> 10 µM
same,Ki,Histamine H4 receptor,> 10 µM
same,pKb,[13],9.13
same,Ki,[14],2.51 µM
same,Ki,D(1B) dopamine receptor,> 10 µM
same,Ki,Mu-type opioid receptor,> 10 µM
same,Ki,[15],> 10 µM
same,Ki,[16],> 10 µM
same,pKi,[17],< 5
same,Ki,[18],1.26 µM
same,Ki,[19],> 10 µM
same,Ki,[20],> 10 µM
same,Ki,Histamine H1 receptor,1.26 µM
same,Ki,[21],> 10 µM
same,Ki,[37],0.398 µM
same,Ki,[22],> 10 µM
same,Ki,D(2) dopamine receptor,> 10 µM
same,Ki,[23],3.16 µM
same,Ki,[24],> 10 µM
same,Ki,[25],> 10 µM
same,Ki,[26],> 10 µM
same,Ki,[27],> 10 µM
same,logD,[28],2.2
same,Ki,D(3) dopamine receptor,> 10 µM
same,Ki,[29],6.31 µM
same,Ki,Histamine H3 receptor,> 10 µM
same,Ki,[30],> 10 µM
same,Ki,[31],> 10 µM
same,Ki,[32],2.51 µM
same,Ki,[33],> 10 µM
same,Ki,[34],> 10 µM
same,Ki,D(1A) dopamine receptor,> 10 µM
same,Ki,[35],> 10 µM
CCOC(=O)CCCN1CCC(CNC(=O)c2c[nH]c3ccccc23)CC1,pKb,[13],5.84
same,Ki,[36],107 nM
Cn1cc(C(=O)OCC2CCN(CCNS(C)(=O)=O)CC2)c2ccccc21,pKb,[13],9.24
same,Ki,[36],0.0741 nM
O=C(O)CCCN1CCC(COC(=O)c2c[nH]c3ccccc23)CC1,pKb,[13],8.16
same,Ki,[36],0.813 nM
CCOC(=O)CCCN1CCC(CNC(=O)c2c3n(c4ccccc24)CCCO3)CC1,half-life,[38],30 min
same,Ki,[9],0.102 nM
same,pKb,[13],9.43
O=C(CCCCN1CCC(CNC(=O)c2c3n(c4ccccc24)CCCO3)CC1)OCc1ccccc1,Ki,[9],0.00145 nM
same,pKb,[13],10.2
CCOP(=O)(CCN1CCC(CNC(=O)c2c3n(c4ccccc24)CCCO3)CC1)OCC,Ki,[9],1.26 nM
same,pKb,[13],8.64
